Assay results from different studies.
Each line is one published result; the experiments were not run side by side.
Target: Discoidin domain-containing receptor 2 (DDR2, Homo sapiens, UniProt Q16832)

O=C1NC(=O)c2cc(Nc3ccc(F)cc3)c(Nc3ccc(F)cc3)cc21 — remaining signal (cell-free assay; 0.5 µM): 99.6%
Cc1noc([C@H]2C[C@@H](c3ccc(C(F)(F)F)cc3)CN(C(=O)N3CCS(=O)(=O)C3)C2)n1 — remaining binding (cell-free assay, competition with immobilised ligand; 1 µM): 74%
Cc1ccc(NC(=O)c2ccc(C)c(C(F)(F)F)c2)cc1C#Cc1nn(C2CCC(O)CC2)c2ncnc(N)c12 (stereo not drawn) — remaining signal (cell-free assay; 10 µM): 16%
Cc1[nH]c(/C=C2\C(=O)Nc3ccc(F)cc32)c(C)c1C(=O)N[C@H]1CCN(C(=O)N(C)C)C1 — remaining activity (enzyme activity, inhibitor; 1 µM): 107%
O=C(Nc1cnn(-c2csc(C(=O)NC3COC3)c2)c1)Nc1c(F)cccc1Cl — remaining activity (enzyme activity, inhibitor; 5 µM): 96.6%
CCN(CC)c1ccc(C2=NNC(=O)CC2C)cc1[N+](=O)[O-] (stereo not drawn) — remaining activity (enzyme activity, inhibitor; 10 µM): 100%
CC(C)(O)[C@H]1CC[C@H](Nc2ccc3ncc(-c4cccc(C(F)(F)F)c4)n3n2)CC1 — remaining activity (enzyme activity, inhibitor; 1 µM): 49.5%
CCC(=O)N[C@H]1CC[C@@H](C(=O)N(C)c2ccc(-c3nc4ccccc4o3)cc2)C1 — remaining binding (cell-free assay, competition with immobilised ligand; 1 µM): 100%
Cc1cc(NC(=O)c2cccc3cc(-c4cccc5[nH]nc(N)c45)ccc23)ccc1F — activity vs control (enzyme activity, inhibitor; 0.1 µM): 60%
CCN(CC)CCNC(=O)c1c(C)[nH]c(/C=C2\C(=O)Nc3ccc(F)cc32)c1C — inhibition (enzyme activity, inhibitor; 10 µM): 31%
O=C(Nc1ccc(Oc2ccc(F)cc2)cc1)N1CCc2ncccc2[C@H]1c1ccc(F)cc1 — remaining binding (cell-free assay, competition with immobilised ligand; 1 µM): 100%
Cc1ccc(Nc2nccc(N(C)c3ccc4c(C)n(C)nc4c3)n2)cc1S(N)(=O)=O — remaining signal (cell-free assay; 0.5 µM): 36.2%
CNC(=O)c1cc(Oc2ccc(NC(=O)Nc3ccc(Cl)c(C(F)(F)F)c3)cc2)ccn1 — inhibition (enzyme activity, inhibitor; 0.3 µM): 108%
CC(C)(C)c1nc2c(s1)c1nc(N)ncc1c1ccc(NS(=O)(=O)c3c(F)cccc3F)c(F)c12 — remaining activity (enzyme activity, inhibitor, radiometric; 1 µM): 69%
Cc1ccc(C(=O)NCc2ccsc2)cc1C#Cc1cn(C(C)C)c2ncnc(N)c12 — activity vs control (enzyme activity, inhibitor; 1 µM): 4%
CN(C)c1ncnc(-c2ccc3nc(Nc4cc(CN5CCN(C(=O)CC(F)(F)F)CC5)ccn4)[nH]c3c2)c1Cl — remaining binding (cell-free assay, competition with immobilised ligand; 1 µM): 71%
CCN(CC)CCNC(=O)c1c(C)[nH]c(/C=C2\C(=O)Nc3ccc(F)cc32)c1C — remaining activity (enzyme activity, inhibitor; 1 µM): 103%
CNC(=O)c1cc2c(Oc3ccc(NC(=O)C4(C(=O)Nc5ccc(F)cc5)CC4)cc3)ccnc2cc1OC — inhibition (enzyme activity, inhibitor, radiometric; 1 µM): 104%
CS(=O)(=O)N1CCCC(NC(=O)[C@H](CCC2CCCCC2)NC(=O)c2ccc(CNC(=O)c3cnc4ccccn34)cc2)C1 (stereo partly drawn) — remaining binding (cell-free assay, competition with immobilised ligand; 0.1 µM): 0%
C=CC(=O)Nc1cc(Nc2nccc(Nc3cc(Cl)c(F)cc3C(C)(C)O)n2)c(OC)cc1N1CC[C@@H](N(C)C)C1 — inhibition (enzyme activity, inhibitor; 1 µM): 1%
Cc1cc(NC(=O)c2cccc(S(F)(F)(F)(F)F)c2)cc(-n2ccn3nc(-c4cccnc4)cc23)c1 — remaining binding (cell-free assay, competition with immobilised ligand; 1 µM): 18.2%
Cc1ccc(C(=O)Nc2ccc(CN3CCN(C)CC3)c(C(F)(F)F)c2)cc1C#Cc1cnc2cccnn12 — remaining signal (cell-free assay; 23.5 nM): 0.3%
COc1cc(/C=C/C(=O)CC(=O)/C=C/c2ccc(O)c(OC)c2)ccc1O — activity vs control (enzyme activity, inhibitor; 1 µM): 109%
CS(=O)(=O)c1cc(C2(NC(=O)c3cncc4c3cnn4-c3ccc(F)cc3)CC2)ccn1 — remaining binding (cell-free assay, competition with immobilised ligand; 1 µM): 100%
